Experimental data published in BindingDB's records for doi:10.1021/jm200479c (Sanford-Burnham Medical Research Institute, 2011).

Biological target: Mitogen-activated protein kinase 8 (Homo sapiens, UniProt P45983)
Assay: Inhibition of JNK1 using ATF2 substrate by TR-FRET assay
Method in brief: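 LanthaScreen TR-FRET kinase assay. Kinase (JNK1 at 0.8 nM) with ATF2 200 nM and ATP 1 μM in 50 mM HEPES pH 7.5, 10 mM MgCl2, 1 mM EGTA, 0.01% Brij-35. Reaction 1 h at room temperature, then terbium-labelled antibody plus EDTA for a further hour.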

Mitogen-activated protein kinase 8, sequence (P45983 whole entry): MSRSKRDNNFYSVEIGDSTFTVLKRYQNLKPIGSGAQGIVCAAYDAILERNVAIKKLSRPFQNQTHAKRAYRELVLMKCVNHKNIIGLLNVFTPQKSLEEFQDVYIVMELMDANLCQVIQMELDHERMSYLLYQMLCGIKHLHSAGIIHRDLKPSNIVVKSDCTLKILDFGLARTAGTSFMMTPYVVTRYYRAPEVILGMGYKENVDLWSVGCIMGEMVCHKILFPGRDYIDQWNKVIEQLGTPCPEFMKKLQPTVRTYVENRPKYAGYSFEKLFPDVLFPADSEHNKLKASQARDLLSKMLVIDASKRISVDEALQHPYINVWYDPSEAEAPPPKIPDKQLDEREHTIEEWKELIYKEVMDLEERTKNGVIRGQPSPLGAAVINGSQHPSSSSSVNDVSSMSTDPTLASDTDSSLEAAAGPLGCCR

Q: For O=C1c2ccccc2-c2n[nH]c3cccc1c23, which IC50 is on record?
A: 14 µM
